From ChEMBL document CHEMBL5252537, “Usnic Acid Benzylidene Analogues as Potent Mechanistic Target of Rapamycin Inhibitors for the Control of Breast Malignancies” (J Nat Prod, 2017)
Calls of active or inactive are those of the source. The calls are words filed in the database; no cut-off is given here.

Experiments:
[1] = system: SK-BR-3; experiment: Antiproliferative activity against human SK-BR-3 cells incubated for 72 hrs by MTT assay; type: functional, cell-based; settings: SK-BR-3, 72 h
Summary of the method: (§1)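 Cells seeded at 5 × 10^3/well and allowed to attach overnight, then washed with PBS. Compound diluted from 10 mM DMSO stock into medium (100 ng/mL HGF added for c-Met-expressing cells), in triplicate, 72 h at 37 °C. MTT added for 4 h, formazan dissolved in DMSO, absorbance read at 570 nm. Cell numbers taken from a standard curve; IC50 calculated.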

[2] = system: T47D; experiment: Antiproliferative activity against human T47D cells incubated for 72 hrs by MTT assay; type: functional, cell-based; summary of the method: as §1
[3] = system: MDA-MB-231; experiment: Antiproliferative activity against human MDA-MB-231 cells incubated for 72 hrs by MTT assay; type: functional, cell-based; settings: MDA-MB-231, 72 h; summary of the method: as §1
[4] = biological target: Serine/threonine-protein kinase mTOR (Homo sapiens) (UniProt P42345); experiment: Inhibition of mTOR in human […] cells assessed as reduction in p-S6K level at 0.25 to 0.5 uM by Western blot analysis; type: cell-based; settings: MCF7, dose 0.25-0.5 µM
Summary of the method: (§2)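 Cells seeded at 5 × 10^5 per 100 mm dish and allowed to attach overnight. Treated with compound or DMSO for 72 h (HGF 100 ng/mL added for MDA-MB-231). Lysed in RIPA buffer with protease inhibitors. 30 μg protein run on SDS-PAGE, transferred to PVDF, blocked in 5% BSA/TBST. Primary antibodies overnight at 4 °C, HRP secondary antibodies, chemiluminescent detection.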

[5] = biological target: Serine/threonine-protein kinase mTOR (Homo sapiens) (UniProt P42345); experiment: Inhibition of mTOR in human MDA-MB-231 cells assessed as reduction in p-S6K level at 0.25 to 0.5 uM by Western blot analysis; type: cell-based; settings: dose 0.25-0.5 µM; summary of the method: as §2
[6] = biological target: T1, mTORC2 (Homo sapiens) (UniProt P42345+Q6R327+Q9BVC4+Q9BPZ7); experiment: Inhibition of mTORC2 in human MCF7 cells assessed as reduction in Akt phosphorylation at Ser473 residue at 0.25 to 0.5 uM by Western blot analysis; type: cell-based; settings: dose 0.25-0.5 µM; summary of the method: as §2
[7] = biological target: T1, mTORC2 (Homo sapiens); experiment: Inhibition of mTORC2 in human MDA-MB-231 cells assessed as reduction in Akt phosphorylation at Ser473 residue at 0.25 to 0.5 uM by Western blot analysis; type: cell-based; settings: dose 0.25-0.5 µM; summary of the method: as §2
[8] = system: MDA-MB-231; experiment: Induction of autophagy in human MDA-MB-231 cells assessed as increase in LC3 level at 0.4 to 0.8 uM by Western blotting analysis; type: functional, cell-based; settings: dose 0.4-0.8 µM; summary of the method: as §2
[9] = system: MCF7; experiment: Induction of autophagy in human MCF7 cells assessed as autophagic vacuoles by microscopic analysis; type: functional, cell-based
Summary of the method: (§3)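 Cells of each line treated with compound and examined by light microscopy for autophagic vacuoles, compared with control cells.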

[10] = system: SK-BR-3; experiment: Induction of autophagy in human SK-BR-3 cells assessed as autophagic vacuoles by microscopic analysis; type: functional, cell-based; summary of the method: as §3
[11] = system: MDA-MB-468; experiment: Induction of autophagy in human MDA-MB-468 cells assessed as autophagic vacuoles by microscopic analysis; type: functional, cell-based; summary of the method: as §3
[12] = system: BT-474; experiment: Induction of autophagy in human BT-474 cells assessed as autophagic vacuoles by microscopic analysis; type: functional, cell-based; summary of the method: as §3
[13] = system: MCF7; experiment: Inhibition of colony formation in human MCF7 cells at 0.2 uM incubated for 8 days by inverted phase contrast microscopic analysis; type: functional; settings: MCF7, 192 h, time 8 day
Summary of the method: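 Soft agar assay: 5 × 10^3 MCF-7 cells per well in a cell/agar matrix layered over a base agar layer. Overlaid with 10% serum medium containing 0.2 or 0.6 μM compound, or DMSO. Colonies photographed under inverted phase-contrast microscopy after 8 days. Matrix then solubilized, MTT added (4 h, 37 °C), detergent added, A570 read. Growth normalized to DMSO.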

[14] = Toxicity in athymic nude mouse xenografted with human MCF7 cells assessed as reduction in body weight at 10 mg/kg, ip measured after 75 days post inoculation; settings: in vivo, 1800 h
[15] = biological target: Serine/threonine-protein kinase mTOR (Homo sapiens) (UniProt P42345); experiment: In vivo inhibition of mTOR in human MDA-MB-231/GFP cells xenografted in athymic nude mouse assessed as downregulation of phosphorylated S6K level at 10 mg/kg, ip
[16] = system: MDA-MB-231; experiment: Antitumor activity against human MDA-MB-231/GFP cells xenografted in athymic nude mouse assessed as inhibition of tumor growth at 10 mg/kg, ip administered for 3 weeks; set-up: scale not given: the % may be the effect or the level left
[17] = Toxicity in athymic nude mouse xenografted with human MDA-MB-231/GFP cells assessed as reduction in body weight at 10 mg/kg, ip measured after 34 days post inoculation; settings: in vivo, 816 h

- IC50 [1]: 400 nM
- IC50 [2]: 330 nM
- IC50 [3]: 320 nM
- inhibition [4]: Active
- inhibition [5]: Active
- inhibition [6]: Active
- inhibition [7]: Active
- inhibition [15]: Active
Structure (SMILES): CC(=O)C1=C(O)C=C2Oc3c(C(=O)/C=C/c4ccc(OC(F)(F)F)cc4)c(O)c(C)c(O)c3[C@]2(C)C1=O
- Activity [8]: Active
- Activity [9]: Active
- Activity [10]: Active
- Activity [11]: Active
- Activity [12]: Active
- inhibition at 0.2 µM [13]: 22.9%
- Activity [14]: Non-Toxic
- Activity [16]: 62.3%
- Activity [17]: Non-Toxic
